Reference: ChEMBL document CHEMBL1157042, “Triazole incorporated thiazoles as a new class of anticonvulsants: design, synthesis and in vivo screening” (Eur J Med Chem, 2010)
Activity calls are given as the source filed them.

How the values were obtained:
Mus musculus [1] = experiment: Anticonvulsant activity in ip dosed Swiss albino mouse assessed as inhibition of PTZ-induced motor impairment after 4 hrs; format: functional; conditions: read-out: MED
Procedure, shortened: (§1)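 Albino mice of either sex (25–30 g), 6 per group, dosed i.p. in polyethylene glycol at 30, 100 or 300 mg/kg. Subcutaneous pentylenetetrazole was given at 0.5 h or 4.0 h, and mice were watched for 30 min. Protection meant no threshold seizure (single clonic spasm episode of at least 5 s). The value is the minimum dose protecting half or more.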

[2] = Neurotoxicity in ip dosed Swiss albino mouse after 0.5 hrs; format: toxicity, organism-based; conditions: in vivo
Procedure, shortened: (§2)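 Albino mice of either sex (25–30 g), 6 per group, received i.p. doses of 30, 100 and 300 mg/kg in polyethylene glycol. Trained mice were tested on the rotorod at 0.5 h and 4.0 h. Neurotoxicity was failure to keep balance on the rod for at least 1 min in each trial. The value recorded is the minimum dose affecting half or more of the mice.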

[3] = Neurotoxicity in ip dosed Swiss albino mouse after 4 hrs; format: toxicity, organism-based; conditions: in vivo; procedure, shortened: as §2
Mus musculus [4] = experiment: Anticonvulsant activity in ip dosed Swiss albino mouse assessed as inhibition of maximum electric shock-induced motor impairment after 0.5 hrs; format: functional; conditions: read-out: MED
Mus musculus [5] = experiment: Anticonvulsant activity in ip dosed Swiss albino mouse assessed as inhibition of PTZ-induced motor impairment after 0.5 hrs; format: functional; conditions: read-out: MED; procedure, shortened: as §1
Mus musculus [6] = experiment: Anticonvulsant activity in ip dosed Swiss albino mouse assessed as inhibition of maximum electric shock-induced motor impairment after 4 hrs; format: functional; conditions: read-out: MED
[7] = Neurotoxicity in po dosed Swiss albino mouse after 2 hrs; format: toxicity, organism-based; conditions: in vivo
Procedure, shortened: (§3)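 Phase IV: same procedure as i.p. phase II (MES protection, or rotorod failure for at least 1 min per trial), but drugs were given orally. Groups of 10 albino mice got a dose range yielding at least three points within 10–90% effect. ED50 or TD50 was read at the indicated time via Litchfield–Wilcoxon.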

Mus musculus [8] = species: Mus musculus; experiment: Protective index, ratio of TD50 for neurotoxicity in Swiss albino mouse to ED50 for inhibition of maximal electroshock-induced seizures Swiss albino mouse; format: functional
Mus musculus [9] = experiment: Neurotoxicity in Swiss albino mouse at 300 mg/kg, ip after 4 hrs; format: toxicity, organism-based; design: dose 300 mg/kg, route intraperitoneal; conditions: in vivo
Mus musculus [10] = species: Mus musculus; experiment: Protective index, ratio of TD50 for neurotoxicity in Swiss albino mouse to ED50 for inhibition of PTZ-induced motor impairment Swiss albino mouse; format: functional
Mus musculus [11] = experiment: Anticonvulsant activity in ip dosed Swiss albino mouse assessed as inhibition of maximum electric shock-induced motor impairment; format: functional
[12] = Neurotoxicity in ip dosed Swiss albino mouse; format: toxicity, organism-based; conditions: in vivo
Mus musculus [13] = experiment: Sedative-hypnotic activity in ip dosed Swiss albino mouse after 24 hrs; format: organism-based; conditions: in vivo
Mus musculus [14] = species: Mus musculus; experiment: Ratio of HD50 for hypnotic activity in Swiss albino mouse to ED50 for inhibition of PTZ-induced motor impairment Swiss albino mouse; format: functional
Procedure, shortened: (§4)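 Ratio of HD50 to i.p. ED50 (scPTZ or MES). HD50, in mg/kg, came from loss of righting reflex in i.p.-dosed albino mice, with a dose range analysed as for phase II ED50.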

Mus musculus [15] = experiment: Anticonvulsant activity in ip dosed Swiss albino mouse assessed as inhibition of PTZ-induced motor impairment; format: functional
Mus musculus [16] = experiment: Protective index, ratio of TD50 for neurotoxicity in po dosed Swiss albino mouse to ED50 for inhibition of maximal electroshock-induced seizures po dosed Swiss albino mouse; format: functional
Mus musculus [17] = experiment: Neurotoxicity in Swiss albino mouse at 300 mg/kg, ip after 0.5 hrs; format: toxicity, organism-based; design: dose 300 mg/kg, route intraperitoneal; conditions: in vivo
[18] = Toxicity in ip dosed Swiss albino mouse after 24 hrs; format: organism-based; conditions: in vivo
Procedure, shortened: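 Albino mice of either sex (25–30 g), in groups of 10, received a range of i.p. doses in polyethylene glycol until at least three points fell within 10–90% effect. Mortality was scored 24 h after injection.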

Mus musculus [19] = experiment: Anticonvulsant activity in po dosed Swiss albino mouse assessed as inhibition of maximum electric shock-induced motor impairment after 2 hrs; format: functional; procedure, shortened: as §3
Mus musculus [20] = species: Mus musculus; experiment: Ratio of HD50 for hypnotic activity in Swiss albino mouse to ED50 for inhibition of maximal electroshock-induced seizures Swiss albino mouse; format: functional; procedure, shortened: as §4
Mus musculus [21] = experiment: Anticonvulsant activity in Swiss albino mouse assessed as inhibition of PTZ-induced motor impairment at 300 mg/kg, ip after 0.5 hrs; format: functional, organism-based; design: dose 300 mg/kg
Procedure, shortened: (§5)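 Albino mice of either sex (25–30 g), 6 per group. Test compound was given i.p. in polyethylene glycol at 30, 100 or 300 mg/kg, and subcutaneous pentylenetetrazole challenge followed 0.5 h or 4.0 h later. Activity was scored as protection in half or more of the mice.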

Mus musculus [22] = experiment: Anticonvulsant activity in Swiss albino mouse assessed as inhibition of maximum electric shock-induced motor impairment at 300 mg/kg, ip after 4 hrs; format: functional, organism-based; design: dose 300 mg/kg
Procedure, shortened: (§6)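 Albino mice of either sex (25–30 g), 6 per group, given drug i.p. in polyethylene glycol at 30, 100 and 300 mg/kg. Maximal electroshock was applied at 0.5 h and 4.0 h. Protection meant abolition of hind limb tonic extension.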

Mus musculus [23] = experiment: Anticonvulsant activity in Swiss albino mouse assessed as inhibition of PTZ-induced motor impairment at 300 mg/kg, ip after 4 hrs; format: functional, organism-based; design: dose 300 mg/kg; procedure, shortened: as §5
Mus musculus [24] = experiment: Anticonvulsant activity in Swiss albino mouse assessed as inhibition of maximum electric shock-induced motor impairment at 300 mg/kg, ip after 0.5 hrs; format: functional, organism-based; design: dose 300 mg/kg; procedure, shortened: as §6

Cc1ccccc1-n1c(Nc2nc(-c3ccc([N+](=O)[O-])cc3)cs2)n[nH]c1=S showed a minimal effective dose (Mus musculus [1]) of 300 mg/kg, an MTD at 0.5 h [2] of 300 mg/kg and an MTD at 4 h [3] of 100 mg/kg. It also gave a minimal effective dose (Mus musculus [4]) of 100 mg/kg, a minimal effective dose (Mus musculus [5]) of 100 mg/kg and a minimal effective dose (Mus musculus [6]) of 100 mg/kg.
For Cc1ccccc1-n1c(Nc2nc(-c3ccc(Br)cc3)cs2)n[nH]c1=S, the TD50 at 2 h [7] was 884 mg/kg, the “Ratio TD50/ED50” value (Mus musculus [8]) was 51 and the minimal effective dose (Mus musculus [1]) was 300 mg/kg. The Activity (Mus musculus [9]) was “Non-toxic”, the “Ratio TD50/ED50” value (Mus musculus [10]) was 8.3 and the ED50 (Mus musculus [11]) was 13.4 mg/kg. For the same compound, the TD50 [12] was 684 mg/kg, the HD50 (Mus musculus [13]) was 632 mg/kg and the Ratio (Mus musculus [14]) was 7.74. The minimal effective dose (Mus musculus [4]) was 30 mg/kg, the ED50 (Mus musculus [15]) was 81.6 mg/kg and the “Ratio TD50/ED50” value (Mus musculus [16]) was 17.7. For the same compound, the Activity (Mus musculus [17]) was “Non-toxic”, the LD50 at 24 h [18] was 834 mg/kg and the minimal effective dose (Mus musculus [5]) was 100 mg/kg. It also gave a minimal effective dose (Mus musculus [6]) of 30 mg/kg, an ED50 (Mus musculus [19]) of 49.9 mg/kg and a Ratio (Mus musculus [20]) of 47.16.
Cc1ccc(-n2c(Nc3nc(-c4ccc(Br)cc4)cs3)n[nH]c2=S)cc1 showed a minimal effective dose (Mus musculus [1]) of 300 mg/kg, an MTD at 4 h [3] of 100 mg/kg and a minimal effective dose (Mus musculus [4]) of 100 mg/kg. The Activity (Mus musculus [17]) was “Non-toxic”, the minimal effective dose (Mus musculus [5]) was 300 mg/kg and the minimal effective dose (Mus musculus [6]) was 300 mg/kg.
In the case of CCC1(c2ccccc2)C(=O)NC(=O)NC1=O [PHENOBARBITAL], the ED50 (Mus musculus [11]) is reported as 21.8 mg/kg, the MTD at 0.5 h [2] is reported as 100 mg/kg and the MTD at 4 h [3] is reported as 300 mg/kg. It also gave a minimal effective dose (Mus musculus [4]) of 100 mg/kg, an ED50 (Mus musculus [15]) of 13.2 mg/kg and a minimal effective dose (Mus musculus [6]) of 30 mg/kg.
NC(=O)N1c2ccccc2C=Cc2ccccc21 [CARBAMAZEPINE] gave an ED50 (Mus musculus [11]) of 8.8 mg/kg and an ED50 (Mus musculus [15]) of over 100 mg/kg.
With Cc1ccccc1-n1c(Nc2nc(-c3ccc(Cl)cc3)cs2)n[nH]c1=S the minimal effective dose (Mus musculus [1]) was 300 mg/kg, the MTD at 0.5 h [2] was 300 mg/kg and the MTD at 4 h [3] was 300 mg/kg. The minimal effective dose (Mus musculus [4]) was 100 mg/kg, the inhibition (Mus musculus [21]) was “inactive” and the inhibition (Mus musculus [22]) was “inactive”.
With COc1ccccc1-n1c(Nc2nc(-c3ccc(Br)cc3)cs2)n[nH]c1=S the inhibition (Mus musculus [23]) was “inactive”, the MTD at 0.5 h [2] was 100 mg/kg and the MTD at 4 h [3] was 300 mg/kg. The minimal effective dose (Mus musculus [4]) was 300 mg/kg, the inhibition (Mus musculus [21]) was “inactive” and the minimal effective dose (Mus musculus [6]) was 300 mg/kg.
For COc1ccc(-n2c(Nc3nc(-c4ccc(Br)cc4)cs3)n[nH]c2=S)cc1, the inhibition (Mus musculus [23]) was “inactive”, the Activity (Mus musculus [9]) was “Non-toxic” and the minimal effective dose (Mus musculus [4]) was 300 mg/kg. For the same compound, the Activity (Mus musculus [17]) was “Non-toxic”, the inhibition (Mus musculus [21]) was “inactive” and the minimal effective dose (Mus musculus [6]) was 300 mg/kg.
With O=C1NC(=O)C(c2ccccc2)(c2ccccc2)N1 [PHENYTOIN] the inhibition (Mus musculus [23]) was “inactive”, the MTD at 0.5 h [2] was 100 mg/kg and the MTD at 4 h [3] was 100 mg/kg. For the same compound, the HD50 (Mus musculus [13]) was 182 mg/kg, the minimal effective dose (Mus musculus [4]) was 30 mg/kg and the ED50 (Mus musculus [15]) was over 300 mg/kg. For the same compound, the inhibition (Mus musculus [21]) was “inactive”, the LD50 at 24 h [18] was 224 mg/kg and the minimal effective dose (Mus musculus [6]) was 30 mg/kg. The ED50 (Mus musculus [19]) was 9.16 mg/kg.
In the case of COc1ccccc1-n1c(Nc2nc(-c3ccc(Cl)cc3)cs2)n[nH]c1=S, the inhibition (Mus musculus [23]) is reported as “inactive”, the Activity (Mus musculus [9]) is reported as “Non-toxic” and the MTD at 0.5 h [2] is reported as 300 mg/kg. The minimal effective dose (Mus musculus [4]) was 100 mg/kg, the minimal effective dose (Mus musculus [5]) was 100 mg/kg and the minimal effective dose (Mus musculus [6]) was 100 mg/kg.
In the case of COc1ccc(-n2c(Nc3nc(-c4ccc(Cl)cc4)cs3)n[nH]c2=S)cc1, the TD50 at 2 h [7] is reported as 735 mg/kg, the inhibition (Mus musculus [23]) is reported as “inactive” and the “Ratio TD50/ED50” value (Mus musculus [8]) is reported as 18.3. For the same compound, the Activity (Mus musculus [9]) was “Non-toxic”, the “Ratio TD50/ED50” value (Mus musculus [10]) was 2.4 and the ED50 (Mus musculus [11]) was 23.9 mg/kg. For the same compound, the TD50 [12] was 439 mg/kg, the HD50 (Mus musculus [13]) was 867 mg/kg and the Ratio (Mus musculus [14]) was 4.85. The minimal effective dose (Mus musculus [4]) was 30 mg/kg, the ED50 (Mus musculus [15]) was 179 mg/kg and the “Ratio TD50/ED50” value (Mus musculus [16]) was 13.4. For the same compound, the Activity (Mus musculus [17]) was “Non-toxic”, the LD50 at 24 h [18] was 946 mg/kg and the minimal effective dose (Mus musculus [5]) was 300 mg/kg. For the same compound, the minimal effective dose (Mus musculus [6]) was 100 mg/kg, the ED50 (Mus musculus [19]) was 54.8 mg/kg and the Ratio (Mus musculus [20]) was 36.27.
In the case of CCC1(C)CC(=O)NC1=O (stereo not drawn) [ETHOSUXIMIDE], the minimal effective dose (Mus musculus [1]) is reported as 300 mg/kg, the Activity (Mus musculus [9]) is reported as “Non-toxic” and the inhibition (Mus musculus [24]) is reported as “inactive”. For the same compound, the Activity (Mus musculus [17]) was “Non-toxic”, the inhibition (Mus musculus [21]) was “inactive” and the inhibition (Mus musculus [22]) was “inactive”. It also gave a minimal effective dose (Mus musculus [5]) of 100 mg/kg.
With COc1ccccc1-n1c(Nc2nc(-c3ccc([N+](=O)[O-])cc3)cs2)n[nH]c1=S the inhibition (Mus musculus [23]) was “inactive”, the MTD at 0.5 h [2] was 100 mg/kg and the MTD at 4 h [3] was 300 mg/kg. The minimal effective dose (Mus musculus [4]) was 100 mg/kg, the inhibition (Mus musculus [21]) was “inactive” and the minimal effective dose (Mus musculus [6]) was 100 mg/kg.
